From paper PMC4201343 (ACS Chemical Biology, 2014)
Changes are numbered by the printed parent chain. pIC50: −log10 of the molar value. “Also recorded” adds a separate entry of the source.

How the values were obtained:
HCV NS3h [1] = biological target: T1, HCV NS3h (Hepatitis C virus genotype 1b, UniProt Q9WMX2); assay: FP-based binding assay, NS3h displacement from Cy5-dT15 DNA; design: species or system hepatitis C virus genotype 1b (con1); conditions: for NS3h (% I): percent inhibition of NS3h binding to Cy5-dT15: 100 μM of each compound, 100 µM
T1 sequence (Q9WMX2 1190-1657 limits assumed): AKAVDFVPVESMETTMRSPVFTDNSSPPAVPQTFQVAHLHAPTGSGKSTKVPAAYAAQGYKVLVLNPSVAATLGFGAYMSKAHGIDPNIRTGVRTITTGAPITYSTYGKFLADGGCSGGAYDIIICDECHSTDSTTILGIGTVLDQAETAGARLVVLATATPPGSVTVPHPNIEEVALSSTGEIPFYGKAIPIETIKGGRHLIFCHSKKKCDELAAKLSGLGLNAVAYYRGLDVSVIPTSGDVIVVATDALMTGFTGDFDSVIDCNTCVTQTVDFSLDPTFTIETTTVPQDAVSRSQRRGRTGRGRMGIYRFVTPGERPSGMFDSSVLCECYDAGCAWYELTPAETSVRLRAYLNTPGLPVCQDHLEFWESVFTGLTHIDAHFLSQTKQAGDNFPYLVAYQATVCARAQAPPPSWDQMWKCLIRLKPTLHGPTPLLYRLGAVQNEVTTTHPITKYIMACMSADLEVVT
Procedure, shortened: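 Fluorescence polarization with Cy5-dT15 and NS3h: excitation 635 nm; parallel and perpendicular emission read at 667 nm; G-factor taken from probe-only wells. % inhibition normalized to DMSO-only (negative) and 200 nM dT20 or 100 μM primuline (positive) controls. Single-point tests at 100 μM. IC50 is the concentration displacing 50% of NS3h from DNA. Reversibility: 10 μM NS3h preincubated 1 h with test compound, then diluted 100–100 000-fold into Cy5-dT15 and compared with untreated controls.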

NS3h helicase = biological target: T2, NS3h helicase (Hepatitis C virus genotype 1b, UniProt Q9WMX2); assay: Molecular beacon-based helicase; assay type: biochemical, hepatitis C virus genotype 1b (con1); conditions: IC50 Helicase (DNA unwinding), Figure 7B, no DTT
T2 sequence (Q9WMX2 1190-1657 limits assumed): T1 sequence (Q9WMX2 1190-1657 limits assumed)

NS3h = biological target: T3, NS3h (Hepatitis C virus genotype 1b, UniProt Q9WMX2); assay: ESI mass spectrometry of ebselen-treated NS3h; design: species or system hepatitis C virus genotype 1b (con1); conditions: 100 μM ebselen, 1 h, RT
T3 sequence (Q9WMX2 1190-1657 limits assumed): T1 sequence (Q9WMX2 1190-1657 limits assumed)
Procedure, shortened: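 Con1 NS3h was incubated 1 h at RT with 100 μM test compound in 10 mM ammonium acetate pH 7.5, 1% DMSO. It was dialysed against 10 mM ammonium acetate (three changes) and diluted to 0.15 mg/mL in 50:50 acetonitrile/water, 0.2% formic acid. Nano-ESI Q-TOF, positive mode, 3 kV, 0.7 μL/min, 10 min acquisition, compared with untreated and DMSO-treated protein.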

NS3h_1b(con1) C289S = biological target: T4, NS3h_1b(con1) C289S (Hepatitis C virus genotype 1b, UniProt Q9WMX2, C1315S); assay: DNA binding, ATP hydrolysis and DNA unwinding assays with C289S NS3h; assay type: biochemical, hepatitis C virus genotype 1b (con1); conditions: DNA binding, ATP hydrolysis, DNA unwinding
T4 sequence (Q9WMX2 1190-1657 C1315S limits assumed): T1 sequence (Q9WMX2 1190-1657 limits assumed) with C126S

NS3h_1b(con1) C279S = biological target: T5, NS3h_1b(con1) C279S (Hepatitis C virus genotype 1b, UniProt Q9WMX2, C1305S); assay: DNA binding, ATP hydrolysis and DNA unwinding assays with C279S NS3h; assay type: biochemical, hepatitis C virus genotype 1b (con1); conditions: DNA binding, ATP hydrolysis, DNA unwinding
T5 sequence (Q9WMX2 1190-1657 C1305S limits assumed): T1 sequence (Q9WMX2 1190-1657 limits assumed) with C116S

[2] = biological target: NS3 protease (scNS3-NS4A) (Hepatitis C virus, UniProt Q9WMX2); assay: Protease assay; assay type: biochemical; conditions: even at the highest concentrations tested
Procedure, shortened: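 Full-length single-chain NS3-4A at 10 nM, in kit HCV protease buffer without DTT with 5% DMSO, cleaving a 5-carboxyfluorescein-labelled peptide substrate; fluorescence read at 520 nm. Test compound was run as a 7-point two-fold dilution series from 100 μM, in duplicate.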

NS3 ATPase = biological target: T6, NS3 ATPase (Hepatitis C virus genotype 1b, UniProt Q9WMX2); assay: ATPase assay; assay type: biochemical, hepatitis C virus genotype 1b (con1); conditions: Figure 7B
T6 sequence (Q9WMX2 1190-1657 limits assumed): T1 sequence (Q9WMX2 1190-1657 limits assumed)

HCV NS3h [3] = biological target: T1, HCV NS3h; assay: FP-based binding assay, NS3h displacement from Cy5-rU15 RNA; design: species or system hepatitis C virus genotype 1b (con1); conditions: IC50 RNA (Cy5-rU15–NS3h complex, RNA:NS3h binding), Figures 1C and 7B titration
Procedure, shortened: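 Con1 NS3h bound to 5′-Cy5-labelled rU15 RNA was titrated with test compound. Polarisation was read with excitation 635 nm and emission 667 nm, G-factor from probe-only wells. Values were normalised to DMSO and positive controls and fit to a concentration–response equation (n = 3). IC50 is the concentration reducing complex polarisation by 50%.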

E. coli SSB = E. coli SSB (Escherichia coli, UniProt P0AGE0); assay: FP-based binding assay with SSB in place of NS3h
Procedure, shortened: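 Fluorescence polarisation assay with E. coli SSB in place of NS3h, using Cy5-dT15 (or Cy5-rU15 for titrations). Screen compounds were pin-transferred to 100 μM final, 1% DMSO. Excitation 635 nm, emission 667 nm; G-factor from probe-only wells. Percent inhibition was normalised to DMSO and to unlabeled dT20 or 100 μM primuline controls.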

[4] = system: HCV genotype 2a isolate (JFH1); conditions: 20 μM of each compound; ref Gastaminza et al.[9]; cited from earlier work

Chain of E. coli SSB (P0AGE0 2-178 limits assumed): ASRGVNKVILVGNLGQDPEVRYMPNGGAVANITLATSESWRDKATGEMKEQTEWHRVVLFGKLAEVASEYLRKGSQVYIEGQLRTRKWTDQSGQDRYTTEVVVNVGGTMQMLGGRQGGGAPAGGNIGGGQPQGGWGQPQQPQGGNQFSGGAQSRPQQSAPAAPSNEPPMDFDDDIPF

O=c1c2ccccc2[se]n1-c1ccccc1 [Ebselen, 2-phenyl-1,2-benzisoselenazol-3(2H)-one]
reversibility of NS3h inhibition (HCV NS3h [1]; 10 μM NS3h treated with 10 μM ebselen for 1 h, then diluted to <0.1 μM ebselen): reversible | NS3h (% I): percent inhibition of NS3h binding to Cy5-dT15 (HCV NS3h [1]): 99% | NS3h (% I): percent inhibition of NS3h binding to Cy5-dT15 (HCV NS3h [1]; listed as ebselen): more than 50% | pIC50 (HCV NS3h [1]; IC50 DNA (Cy5-dT15–NS3h complex), Figure 1C titration, n = 3): ~6.00 | reversibility of NS3h inhibition (HCV NS3h [1]; NS3h incubated with 100 μM ebselen, then dialysis): irreversible | pIC50 (NS3h helicase): ~6.00 | number of ebselens bound to NS3h (covalent adducts) (NS3h): 14 | sensitivity to ebselen inhibition compared with wild type (NS3h_1b(con1) C289S): neither protein was more or less sensitive | sensitivity to ebselen inhibition compared with wild type (NS3h_1b(con1) C279S): neither protein was more or less sensitive | effect on NS3 protease activity (peptide cleavage by full-length NS3) [2]: no effect | pIC50 (NS3 ATPase): ~6.00 | pIC50 (HCV NS3h [3]): ~6.00 | effect on SSB binding to DNA or RNA (E. coli SSB; Cy5-dT15 or Cy5-rU15, Figure 1D titration): no effect; also recorded: did not inhibit | inhibition at 100 µM (E. coli SSB; read-out: SSB (% I): percent inhibition of SSB binding to Cy5-dT15): 3% | HCV (% I): percent inhibition of HCV replication in cells [4]: 83%
